The values below come from ChEMBL document CHEMBL4014309, “Development of an Acrylate Derivative Targeting the NLRP3 Inflammasome for the Treatment of Inflammatory Bowel Disease” (J Med Chem, 2017).

Converted amounts (≈) assume the structure as drawn. The source made the active and inactive calls. No cut-off for these calls is given here.

For series [1], the target named is NACHT, LRR and PYD domains-containing protein 3 (Homo sapiens) (UniProt Q96P20). Put plainly: Inhibition of recombinant human NLRP3 ATPase assessed as hydrolysis of ATP preincubated for 15 mins followed by addition of ATP measured after 40 mins by ADP-Glo assay. Put shortly:
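Human recombinant NLRP3 (0.105 µg) in 20 mM Tris-HCl pH 7.8, 133 mM NaCl, 20 mM MgCl2, 3 mM KCl, 0.56 mM EDTA, 0.5% DMSO. Compound (100 or 50 µM) was preincubated 15 min at 37 °C, then ATP (250 µM) was added for 40 min at 37 °C. ADP was read by ADP-Glo luminescence. Result is % inhibition vs vehicle; mean ± SEM, ≥3 experiments.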
(In general: ADP-Glo first removes unused ATP, then detects ADP through luciferase.)

For series [2], the system named is Rattus norvegicus. Put plainly: Anti-inflammatory activity in DNBS-induced Sprague-Dawley rat colitis model assessed as DNBS-induced IL-1beta levels in colon at 50 mg/kg/day, ig for 6 days simulatneously with 6 days of DNBS-challenge by ELISA (reference value: 22.3 +/- 2.9 ng/mg). The format is functional.
In series [3] the test system is Rattus norvegicus. Put plainly: Anti-inflammatory activity in DNBS-induced Sprague-Dawley rat colitis model assessed as DNBS-induced TNFalpha levels in colon at 12.5 mg/kg/day, ig for 6 days simulatneously with 6 days of DNBS-challenge by ELISA (reference value: 5.9 +/- 0.6 pg/mg). It counts as functional.
The nature of series [4]: Glutathione reactivity assessed as adduct formation of the compound at pH 7.4 and 9.
Series [5] deals with NACHT, LRR and PYD domains-containing protein 3 (Homo sapiens) (UniProt Q96P20). The series can be described thus: Irreversible inhibition of His-FLAG- tagged NLRP3-ATPase (unknown origin) at 100 uM preincubated for 55 mins followed by compound wash-out and ATP addition measured after 40 mins by ADP-Glo assay. Put shortly:
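His-FLAG NLRP3 (105 ng/well) captured on anti-FLAG-coated, BSA-blocked wells for 3 h at 4 °C. Compound (100 µM final, 2% DMSO) preincubated 55 min at 37 °C. Wells were washed three times (or not washed), then ATP (250 µM) was added for 40 min at 37 °C. ADP was read by ADP-Glo. Equal protein loading was checked by anti-His ELISA.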

The test system of series [6] is Rattus norvegicus. The series can be described thus: Antiinflammatory activity in DNBS-induced Sprague-Dawley rat colitis model assessed as DNBS-induced decrease in colonic length at 25 mg/kg/day, ig administered as suspension in olive oil for 6 days simulatneously with 6 days of DNBS-challenge (reference value: -34.4%). The format is functional. On the set-up: scale not given: the % may be the effect or the level left.

The subject of a further series is Liver. Put plainly: Drug metabolism in Sprague-Dawley rat liver microsomes assessed as formation of 2-(2-chlorobenzyl)acrylic acid at 100 uM at <1 min in presence of NADPH by UHPLC-MS analysis. The format is ADME, microsome. On the technique in general: Liver microsomes are a subcellular fraction often used to study metabolism.
The subject of series [7] is Rattus norvegicus. The series can be described thus: Anti-inflammatory activity in DNBS-induced Sprague-Dawley rat colitis model assessed as DNBS-induced IL-1beta levels in colon at 12.5 mg/kg/day, ig for 6 days simulatneously with 6 days of DNBS-challenge by ELISA (reference value: 22.3 +/- 2.9 ng/mg). It counts as functional.
Series [8] can be described thus: Solubility of the compound in PBS at 1.56 mg […] and pH 7.4 after 24 hrs by UHPLC-MS analysis. It counts as physicochemical.
The test system of series [9] is Rattus norvegicus. The series can be described thus: Antiinflammatory activity in DNBS-induced Sprague-Dawley rat colitis model assessed as reduction in DNBS-induced spleen weight increase by measuring increase in spleen weight at 12.5 mg/kg/day, ig administered as suspension in olive oil for 6 days simulatneously with 6 days of DNBS-challenge measured daily during compound dosing (reference value: 39.3%). It counts as functional. Further details: scale not given: the % may be the effect or the level left. Put shortly: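 Spleen weight was used as an index of systemic inflammation. Rats had intrarectal DNBS (15 mg/0.25 mL 50% ethanol) and 6 days of intragastric dosing: 1 mg/kg/day in 1% methylcellulose, or 12.5–50 mg/kg/day in 0.2 mL olive oil. The spleen was weighed at sacrifice and expressed as percent increase versus control, n = 10.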

Series [10] can be described thus: Stability of the compound in simulated intestinal fluid at 1.56 mg as suspension in olive oil and pH 7 after 2 hrs by UHPLC-MS analysis. Put shortly:
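1.56 mg suspended in 100 µL olive oil, mixed with 100 µL SGF (pH 2, pepsin 3.2 mg/mL) for 2 h at 37 °C with shaking. Then 200 µL SIF (pH 7, pancreatin 2 mg/mL) was added for a further 2 h. Dedicated samples at 0, 30, 60 and 120 min were extracted with acetonitrile and analysed by UHPLC-MS. ≥3 repeats.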

Series [11] addresses NACHT, LRR and PYD domains-containing protein 3 (Mus musculus) (UniProt Q8R4B8). Put plainly: Inhibition of NLRP3 inflammasome in LPS-primed C57BL/6 mouse bone marrow derived macrophages assessed as reduction in ATP-induced caspase-1 activation at 10 to 100 uM preincubated for 1 hr followed by stimulation with ATP measured after 30 mins by Western blot analysis.

NACHT, LRR and PYD domains-containing protein 3 (Homo sapiens), sequence (Q96P20 whole entry, the tested form may be a part): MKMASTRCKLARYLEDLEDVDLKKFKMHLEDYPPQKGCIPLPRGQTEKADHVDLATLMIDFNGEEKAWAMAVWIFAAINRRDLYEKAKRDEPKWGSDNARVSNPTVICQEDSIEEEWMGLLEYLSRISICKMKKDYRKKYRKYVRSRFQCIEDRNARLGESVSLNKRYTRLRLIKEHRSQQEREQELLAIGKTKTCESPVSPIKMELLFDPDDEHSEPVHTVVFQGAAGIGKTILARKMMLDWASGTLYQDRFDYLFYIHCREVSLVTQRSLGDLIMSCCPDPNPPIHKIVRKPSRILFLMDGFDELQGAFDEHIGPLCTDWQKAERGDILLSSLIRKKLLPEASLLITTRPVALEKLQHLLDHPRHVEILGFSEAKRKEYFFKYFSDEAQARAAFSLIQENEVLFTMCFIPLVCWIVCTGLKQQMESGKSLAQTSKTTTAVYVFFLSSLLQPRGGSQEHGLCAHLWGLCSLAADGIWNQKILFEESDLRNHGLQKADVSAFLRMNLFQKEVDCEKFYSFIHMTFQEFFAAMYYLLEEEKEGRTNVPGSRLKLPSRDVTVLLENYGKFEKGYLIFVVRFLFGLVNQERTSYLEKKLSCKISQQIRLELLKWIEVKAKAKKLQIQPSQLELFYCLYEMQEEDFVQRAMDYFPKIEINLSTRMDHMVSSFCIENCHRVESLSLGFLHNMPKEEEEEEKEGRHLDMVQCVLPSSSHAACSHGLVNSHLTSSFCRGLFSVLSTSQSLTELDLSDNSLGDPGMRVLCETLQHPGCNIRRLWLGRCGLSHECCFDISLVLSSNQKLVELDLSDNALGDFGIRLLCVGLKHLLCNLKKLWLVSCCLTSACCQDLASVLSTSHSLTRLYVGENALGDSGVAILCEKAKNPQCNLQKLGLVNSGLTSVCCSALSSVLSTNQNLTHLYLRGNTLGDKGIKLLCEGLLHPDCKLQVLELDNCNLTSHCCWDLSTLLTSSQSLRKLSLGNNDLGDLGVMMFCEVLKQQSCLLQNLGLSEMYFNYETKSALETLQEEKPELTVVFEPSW
NACHT, LRR and PYD domains-containing protein 3 (Mus musculus), sequence (Q8R4B8 whole entry, the tested form may be a part): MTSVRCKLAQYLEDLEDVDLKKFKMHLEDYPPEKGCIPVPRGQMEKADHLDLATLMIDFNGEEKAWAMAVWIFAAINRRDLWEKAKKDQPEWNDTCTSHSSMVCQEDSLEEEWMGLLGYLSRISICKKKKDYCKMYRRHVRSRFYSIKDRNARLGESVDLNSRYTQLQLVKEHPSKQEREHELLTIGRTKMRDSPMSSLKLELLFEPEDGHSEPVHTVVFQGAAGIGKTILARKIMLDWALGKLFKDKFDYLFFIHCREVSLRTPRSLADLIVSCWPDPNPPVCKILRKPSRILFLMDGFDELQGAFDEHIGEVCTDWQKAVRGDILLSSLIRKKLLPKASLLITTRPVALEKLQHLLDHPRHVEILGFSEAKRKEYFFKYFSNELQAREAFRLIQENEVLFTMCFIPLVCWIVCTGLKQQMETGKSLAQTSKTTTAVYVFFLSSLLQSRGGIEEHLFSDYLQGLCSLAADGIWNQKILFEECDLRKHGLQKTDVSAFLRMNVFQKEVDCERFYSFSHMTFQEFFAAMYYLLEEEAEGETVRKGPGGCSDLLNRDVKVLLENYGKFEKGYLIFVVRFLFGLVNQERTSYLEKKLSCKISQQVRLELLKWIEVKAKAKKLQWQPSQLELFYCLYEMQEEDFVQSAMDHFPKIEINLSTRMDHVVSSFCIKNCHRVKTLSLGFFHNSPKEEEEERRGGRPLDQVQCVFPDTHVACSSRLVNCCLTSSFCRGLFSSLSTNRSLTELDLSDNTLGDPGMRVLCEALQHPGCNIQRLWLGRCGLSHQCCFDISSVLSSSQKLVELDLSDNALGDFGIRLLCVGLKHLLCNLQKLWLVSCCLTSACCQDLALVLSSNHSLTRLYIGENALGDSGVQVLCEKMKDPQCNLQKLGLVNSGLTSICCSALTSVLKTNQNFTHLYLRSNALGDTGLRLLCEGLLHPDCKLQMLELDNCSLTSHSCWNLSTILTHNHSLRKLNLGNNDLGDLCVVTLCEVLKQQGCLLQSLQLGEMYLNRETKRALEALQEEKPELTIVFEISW

By inhibition is commonly meant the share of the control response that was lost under treatment. For orientation: solubility means how much of the substance goes into solution per volume. As for `C=C(Cc1ccccc1Cl)C(=O)OCC`, the inhibition entry in series [1] was “Dose-dependent effect”; in series [5], 40%. Further, the Activity with Rattus norvegicus [2] is given as 6.6 ng/mg; with Rattus norvegicus [3] it was 3.5 pg/mg; with Rattus norvegicus [6] it was -13%; with Rattus norvegicus [7], 16.4 ng/mg; in the series on Rattus norvegicus [9] it was 2.2%. The Drug metabolism entry in [4] is “Metabolite not detected”; with Liver, “Metabolite_Detected”. The molecule also showed a solubility at 24 h in series [8] of 6 µg/mL (≈ 26.7 µM). Also, the Stability in series [10] was greater than 99.5%. Also, the inhibition result in series [11] was “Active”.
